From ChEMBL document CHEMBL1131139, “Synthesis and antibacterial activity of ketolides (6-O-methyl-3-oxoerythromycin derivatives): a new class of antibacterials highly potent against macrolide-resistant and -susceptible respiratory pathogens” (1998) come the findings set out here.

In brackets after ≈: the same amount, converted by molar mass.

Holding throughout (format): functional
Test [1] deals with Haemophilus influenzae. In words: In vitro inhibitory activity against Haemophilus influenzae (351CB12). The procedure, abridged:
(§1)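 Two-fold agar dilution on Mueller-Hinton agar (pH 7.4). Inoculum from overnight plate cultures suspended in Mueller-Hinton broth, adjusted to 10^9 CFU/mL, diluted 1:200 and spotted by multipoint inoculator at about 10^4 CFU/spot. Plates incubated 37 °C for 20 h. MIC taken as lowest concentration with no visible growth.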

The next test relates to Streptococcus pyogenes. Nature of the test: In vitro inhibitory activity against Streptococcus pyogenes (02A1UC1). Put shortly:
as §1

Test [2] relates to Haemophilus influenzae. In words: In vitro inhibitory activity against Haemophilus influenzae (351HT3). The procedure, abridged:
as §1

The test system of test [3] is Streptococcus pneumoniae. In words: In vitro inhibitory activity against Streptococcus pneumoniae (032UC1). Put shortly:
as §1

For test [4], the system named is Staphylococcus aureus. Nature of the test: In vitro inhibitory activity against Staphylococcus aureus (011UC4). The procedure, abridged: as §1
Test [5] deals with Streptococcus pneumoniae. Nature of the test: In vitro inhibitory activity against Streptococcus pneumoniae (EryRc 030SJ1). Put shortly: as §1
The subject of test [6] is Staphylococcus epidermidis. Nature of the test: In vitro inhibitory activity against Staphylococcus epidermidis (EryRi 012GO11i). The procedure, abridged:
as §1

The test system of another test is Escherichia coli. Nature of the test: In vitro inhibitory activity against Escherichia coli (250 UC5). Put shortly: as §1
For test [7], the system named is Staphylococcus aureus. Nature of the test: In vitro inhibitory activity against Staphylococcus aureus (EryRi 011GO25i). Put shortly: as §1
Test [8] has as its system Streptococcus pneumoniae. Nature of the test: In vitro inhibitory activity against Streptococcus pneumoniae (EryRi 030SJ5i). The procedure, abridged:
as §1

Test [9] deals with Staphylococcus aureus. In words: In vitro inhibitory activity against Staphylococcus aureus (EryRc 011CB20). Put shortly: as §1

Regarding `CC[C@H]1OC(=O)[C@H](C)C(=O)[C@H](C)[C@@H](O[C@@H]2O[C@H](C)C[C@H](N(C)C)[C@H]2O)[C@](C)(OC)C[C@@H](C)/C(=N\OCCNCc2ccccc2)[C@H](C)[C@@H](O)[C@]1(C)O`, the MIC against Haemophilus influenzae [1] was 40 µg/mL (≈ 54.4 µM); in the test with Streptococcus pyogenes, 0.6 µg/mL (≈ 0.815 µM); in the test with Haemophilus influenzae [2], 40 µg/mL (≈ 54.4 µM); against Streptococcus pneumoniae [3], 0.15 µg/mL (≈ 0.204 µM); against Staphylococcus aureus [4], 0.6 µg/mL (≈ 0.815 µM); against Streptococcus pneumoniae [5] it was 40 µg/mL (≈ 54.4 µM). The MIC in test [6] came out at 5 µg/mL (≈ 6.79 µM); in the test on Escherichia coli, 40 µg/mL (≈ 54.4 µM); against Staphylococcus aureus [7], 5 µg/mL (≈ 6.79 µM); against Streptococcus pneumoniae [8] it was 40 µg/mL (≈ 54.4 µM); with Staphylococcus aureus [9] it was 40 µg/mL (≈ 54.4 µM).
In the case of `CC[C@H]1OC(=O)[C@H](C)C(=O)[C@H](C)[C@@H](O[C@@H]2O[C@H](C)C[C@H](N(C)C)[C@H]2O)[C@](C)(OC)C[C@@H](C)C(=O)[C@H](C)[C@H]2N(N)C(=O)O[C@]12C`, the MIC was determined as 10 µg/mL (≈ 15.9 µM) in the test on Haemophilus influenzae [1]; 0.15 µg/mL (≈ 0.239 µM) against Streptococcus pyogenes; 10 µg/mL (≈ 15.9 µM) against Haemophilus influenzae [2]; 0.08 µg/mL (≈ 0.127 µM) against Streptococcus pneumoniae [3]; 1.2 µg/mL (≈ 1.91 µM) against Staphylococcus aureus [4]; 40 µg/mL (≈ 63.7 µM) in the test on Streptococcus pneumoniae [5]. Besides, the MIC turned out to be 1.2 µg/mL (≈ 1.91 µM) in [6]; 40 µg/mL (≈ 63.7 µM) against Escherichia coli; 1.2 µg/mL (≈ 1.91 µM) against Staphylococcus aureus [7]; 40 µg/mL (≈ 63.7 µM) against Streptococcus pneumoniae [8]; 40 µg/mL (≈ 63.7 µM) against Staphylococcus aureus [9].
`CC[C@H]1OC(=O)[C@H](C)C(=O)[C@H](C)[C@@H](O[C@@H]2O[C@H](C)C[C@H](N(C)C)[C@H]2O)[C@](C)(OC)C[C@@H](C)/C(=N\OC[C@@H](N)C(=O)[O-])[C@H](C)[C@@H](O)[C@]1(C)O.[K+]`: the MIC against Haemophilus influenzae [1], with Streptococcus pyogenes, in the test on Haemophilus influenzae [2], against Streptococcus pneumoniae [3], with Staphylococcus aureus [4] and in the test on Streptococcus pneumoniae [5] was 40 µg/mL throughout. For the same compound, the MIC (in [6]; in the test with Escherichia coli; with Staphylococcus aureus [7]; in the test with Streptococcus pneumoniae [8]; with Staphylococcus aureus [9]) was 40 µg/mL each time.
As for `CC[C@H]1OC(=O)[C@H](C)C(=O)[C@H](C)[C@@H](O[C@@H]2O[C@H](C)C[C@H](N(C)C)[C@H]2O)[C@](C)(OC)C[C@@H](C)C(=O)[C@H](C)[C@H]2N(CCCCc3ccnc4ccc(OC)cc34)C(=O)O[C@]12C`, the MIC in the test on Haemophilus influenzae [1] worked out at 1.2 µg/mL (≈ 1.45 µM); with Streptococcus pyogenes, 0.02 µg/mL (≈ 0.0242 µM); against Haemophilus influenzae [2] it was 1.2 µg/mL (≈ 1.45 µM); against Streptococcus pneumoniae [3], 0.02 µg/mL (≈ 0.0242 µM); in the test on Staphylococcus aureus [4], 0.08 µg/mL (≈ 0.0968 µM); against Streptococcus pneumoniae [5], 0.6 µg/mL (≈ 0.726 µM). In addition, the MIC in [6] was determined as 0.04 µg/mL (≈ 0.0484 µM); with Escherichia coli it was 40 µg/mL (≈ 48.4 µM); against Staphylococcus aureus [7], 0.08 µg/mL (≈ 0.0968 µM); in the test on Streptococcus pneumoniae [8], 0.02 µg/mL (≈ 0.0242 µM); in the test on Staphylococcus aureus [9], 40 µg/mL (≈ 48.4 µM).
On to `CCCNCCO/N=C1\[C@H](C)C[C@@](C)(OC)[C@H](O[C@@H]2O[C@H](C)C[C@H](N(C)C)[C@H]2O)[C@@H](C)C(=O)[C@@H](C)C(=O)O[C@H](CC)[C@@](C)(O)[C@H](O)[C@H]1C`, for which the MIC was found to be 10 µg/mL (≈ 14.5 µM) with Haemophilus influenzae [1]; 0.04 µg/mL (≈ 0.0581 µM) against Streptococcus pyogenes; 40 µg/mL (≈ 58.1 µM) against Haemophilus influenzae [2]; 10 µg/mL (≈ 14.5 µM) against Streptococcus pneumoniae [3]; 0.15 µg/mL (≈ 0.218 µM) with Staphylococcus aureus [4]; 40 µg/mL (≈ 58.1 µM) in the test with Streptococcus pneumoniae [5]. The MIC in [6] turned out to be 0.15 µg/mL (≈ 0.218 µM); against Escherichia coli, 40 µg/mL (≈ 58.1 µM); in the test on Staphylococcus aureus [7] it was 0.3 µg/mL (≈ 0.436 µM); against Streptococcus pneumoniae [8], 1.2 µg/mL (≈ 1.74 µM); with Staphylococcus aureus [9], 40 µg/mL (≈ 58.1 µM).
Turning to `CC[C@H]1OC(=O)[C@H](C)C(=O)[C@H](C)[C@@H](O[C@@H]2O[C@H](C)C[C@H](N(C)C)[C@H]2O)[C@](C)(OC)C[C@@H](C)C(=O)[C@H](C)[C@H]2N(CCCCc3ccccc3)C(=O)O[C@]12C`, the MIC came out at 2.5 µg/mL (≈ 3.36 µM) against Haemophilus influenzae [1]; 0.02 µg/mL (≈ 0.0268 µM) against Streptococcus pyogenes; 1.2 µg/mL (≈ 1.61 µM) against Haemophilus influenzae [2]; 0.02 µg/mL (≈ 0.0268 µM) in the test with Streptococcus pneumoniae [3]; 0.08 µg/mL (≈ 0.107 µM) against Staphylococcus aureus [4]; 0.15 µg/mL (≈ 0.201 µM) against Streptococcus pneumoniae [5]. The MIC in test [6] was determined as 0.04 µg/mL (≈ 0.0537 µM); in the test on Escherichia coli, 40 µg/mL (≈ 53.7 µM); against Staphylococcus aureus [7] it was 0.15 µg/mL (≈ 0.201 µM); with Streptococcus pneumoniae [8], 0.3 µg/mL (≈ 0.403 µM); in the test on Staphylococcus aureus [9], 40 µg/mL (≈ 53.7 µM).
Take `CC[C@H]1OC(=O)[C@H](C)C(=O)[C@H](C)[C@@H](O[C@@H]2O[C@H](C)C[C@H](N(C)C)[C@H]2O)[C@](C)(OC)C[C@@H](C)/C(=N\OC2CCNC2)[C@H](C)[C@@H](O)[C@]1(C)O` (stereo partly drawn): the MIC worked out at 5 µg/mL (≈ 7.44 µM) in the test with Haemophilus influenzae [1]; 0.04 µg/mL (≈ 0.0595 µM) against Streptococcus pyogenes; 10 µg/mL (≈ 14.9 µM) in the test with Haemophilus influenzae [2]; 0.02 µg/mL (≈ 0.0298 µM) in the test on Streptococcus pneumoniae [3]; 0.15 µg/mL (≈ 0.223 µM) against Staphylococcus aureus [4]; 10 µg/mL (≈ 14.9 µM) against Streptococcus pneumoniae [5]. The MIC is 6 µg/mL (≈ 8.93 µM) in [6]; 40 µg/mL (≈ 59.5 µM) with Escherichia coli; 5 µg/mL (≈ 7.44 µM) in the test on Staphylococcus aureus [7]; 40 µg/mL (≈ 59.5 µM) in the test on Streptococcus pneumoniae [8]; 40 µg/mL (≈ 59.5 µM) in the test on Staphylococcus aureus [9].
With `CC[C@H]1OC(=O)[C@H](C)C(=O)[C@H](C)[C@@H](O[C@@H]2O[C@H](C)C[C@H](N(C)C)[C@H]2O)[C@](C)(OC)C[C@@H](C)/C(=N\OC[C@@H](N)C(=O)OC)[C@H](C)[C@@H](O)[C@]1(C)O`, the MIC came out at 40 µg/mL (≈ 56.8 µM) against Haemophilus influenzae [1]; 0.6 µg/mL (≈ 0.852 µM) in the test on Streptococcus pyogenes; 40 µg/mL (≈ 56.8 µM) in the test on Haemophilus influenzae [2]; 0.6 µg/mL (≈ 0.852 µM) against Streptococcus pneumoniae [3]; 1.2 µg/mL (≈ 1.7 µM) in the test on Staphylococcus aureus [4]; 40 µg/mL (≈ 56.8 µM) against Streptococcus pneumoniae [5]. For the same compound, the MIC in [6] was 2.5 µg/mL (≈ 3.55 µM); in the test with Escherichia coli, 40 µg/mL (≈ 56.8 µM); against Staphylococcus aureus [7] it was 10 µg/mL (≈ 14.2 µM); against Streptococcus pneumoniae [8], 20 µg/mL (≈ 28.4 µM); with Staphylococcus aureus [9] it was 40 µg/mL (≈ 56.8 µM).
